Here are results for 9 compounds from ChEMBL document CHEMBL2380254, “Optimization of tocotrienols as antiproliferative and antimigratory leads” (Eur J Med Chem, 2013).

What all share (assay type): functional
Assay [1] concerns UACC-62. Nature of the assay: Growth inhibition of human UACC62 cells assessed as cell growth at 10 uM after 48 hrs by sulforhodamine B assay. Conditions: UACC-62, 48 h, read-out: Activity. A digest of the protocol:
(§1)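 Single-dose NCI-60 test at 10 µM. Cells were grown in RPMI 1640 with 5% FBS and 2 mM L-glutamine, preincubated 24 h, with T0 plates TCA-fixed. Exposure was 48 h at 37 °C, 5% CO2. Cells were fixed with cold TCA (final 10%, 4 °C, 60 min), stained with SRB and read at 515 nm. Percent growth was taken relative to T0 and untreated control; negative values denote cell kill.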

Assay [2] concerns ACHN. Put plainly: Growth inhibition of human ACHN cells assessed as cell growth at 10 uM after 48 hrs by sulforhodamine B assay. Conditions: read-out: Activity. The procedure, abridged:
(§2)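 NCI-60 single-dose screen at 10 µM: cells in RPMI 1640 with 5% FBS, preincubated 24 h, then exposed 48 h at 37 °C. TCA fixation (16% final for suspension cells), SRB staining, absorbance 515 nm. Percent growth relative to time-zero and untreated control plates; negative values indicate cell kill.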

Assay [3] has as its system OVCAR-3. Nature of the assay: Growth inhibition of human OVCAR3 cells assessed as cell growth at 10 uM after 48 hrs by sulforhodamine B assay. Conditions: OVCAR-3, 48 h, read-out: Activity. The procedure, abridged: (§3)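 Single-dose NCI-60 screen: adherent cells in RPMI 1640 with 5% FBS were exposed to 10 µM for 48 h at 37 °C after a 24 h preincubation. They were fixed in situ with cold TCA (10% final), stained with 0.4% SRB in 1% acetic acid, solubilized in 10 mM Tris base, and read at 515 nm. Percent growth was taken relative to time-zero and control plates.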

For assay [4], the system named is SR. Put plainly: Growth inhibition of human SR cells assessed as cell growth at 10 uM after 48 hrs by sulforhodamine B assay. The settings on record: read-out: Activity. The procedure, abridged:
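Suspension line in RPMI 1640 with 5% FBS, single 10 µM dose for 48 h. Settled cells were fixed with TCA (final 16%), then SRB-stained and read at 515 nm. Percent growth was taken versus T0 and control; negative values denote cytotoxicity.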

The test system of assay [5] is RXF 393. Nature of the assay: Growth inhibition of human RXF393 cells assessed as cell growth at 10 uM after 48 hrs by sulforhodamine B assay. The settings on record: RXF 393, 48 h, read-out: Activity. A digest of the protocol:
as §3

A short description of assay [6]: Growth inhibition of human HCC2998 cells assessed as cell growth at 10 uM after 48 hrs by sulforhodamine B assay. Conditions: HCC 2998, 48 h, read-out: Activity. A digest of the protocol:
as §2

The test system of assay [7] is CCRF-CEM. Put plainly: Growth inhibition of human CCRF-CEM cells assessed as cell growth at 10 uM after 48 hrs by sulforhodamine B assay. The settings on record: read-out: Activity. A digest of the protocol:
as §2

The subject of assay [8] is SK-MEL-28. Put plainly: Growth inhibition of human SK-MEL-28 cells assessed as cell growth at 10 uM after 48 hrs by sulforhodamine B assay. The settings on record: SK-MEL-28, 48 h, read-out: Activity. The procedure, abridged: as §3
For assay [9], the system named is SNB-75. Nature of the assay: Growth inhibition of human SNB75 cells assessed as cell growth at 10 uM after 48 hrs by sulforhodamine B assay. Conditions: SNB-75, 48 h, read-out: Activity. A digest of the protocol: as §1
Assay [10] concerns HCT-15. Put plainly: Growth inhibition of human HCT15 cells assessed as cell growth at 10 uM after 48 hrs by sulforhodamine B assay. Conditions: HCT-15, 48 h, read-out: Activity. A digest of the protocol:
as §2

Assay [11] is described as follows: Growth inhibition of human EKVX cells assessed as cell growth at 10 uM after 48 hrs by sulforhodamine B assay. Conditions: read-out: Activity. The procedure, abridged: as §2
The test system of assay [12] is A498. Put plainly: Growth inhibition of human A498 cells assessed as cell growth at 10 uM after 48 hrs by sulforhodamine B assay. The settings on record: A498, 48 h, read-out: Activity. A digest of the protocol:
as §2

With `CC(C)=CCC/C(C)=C/CC/C(C)=C/CC[C@]1(C)CCc2c3c(cc(C)c2O1)OCN(CCCCCCCCCCO)C3`, the growth at 10 µM in [1] turned out to be 109%; in assay [2], 99.1%; in assay [3] it was 94.3%; in assay [4], 3.3%; in assay [5] it was 52.6%; in assay [6], 98.5%. Further, the growth at 10 µM was determined as 49.5% in assay [7]; 99.9% in assay [8]; 74.5% in [9]; 96.9% in [10]; 87.1% in [11].

In the case of `CC(C)=CCC/C(C)=C/CC/C(C)=C/CC[C@]1(C)CCc2c3c(c(C)c(C)c2O1)OCN(CCCCCCCCCCCCO)C3`, the growth at 10 µM stood at 89.5% in [1]; 105% in assay [2]; 109% in [3]; 67.2% in assay [4]; 92.5% in assay [5]; 102% in [6]. The growth at 10 µM in assay [7] stood at 95.2%; in [8], 110%; in assay [9] it was 94.6%; in assay [10] it was 100%; in assay [11], 105%.

Regarding `COc1ccc(CCNCc2c(O)c(C)c(C)c3c2CC[C@@](C)(CC/C=C(\C)CC/C=C(\C)CCC=C(C)C)O3)cc1OC`, the growth at 10 µM in [1] is 98.3%; in [2], 97.5%; in [3], 101%; in assay [4] it was 7.87%; in [6] it was -25.9%; in [12], 107%. Further, the growth at 10 µM in assay [7] was determined as 75.3%; in assay [8], 92.6%; in [9], 80.5%; in assay [10] it was 104%; in assay [11], 99.3%.

Take `CC(C)=CCC/C(C)=C/CC/C(C)=C/CC[C@]1(C)CCc2c(CNCCc3ccc(O)cc3)c(O)c(C)c(C)c2O1`: the growth at 10 µM in [1] amounted to 106%; in assay [2], 98.7%; in assay [3], 97.1%; in assay [4], 18.5%; in assay [6] it was 57.7%; in [12] it was 104%. For the same compound, the growth at 10 µM in [7] was 75.2%; in assay [8], 93.4%; in assay [9], 68.1%; in assay [10], 106%; in assay [11] it was 99.8%.

With `COc1ccc(CCN2COc3c(C)c(C)c4c(c3C2)CC[C@@](C)(CC/C=C(\C)CC/C=C(\C)CCC=C(C)C)O4)cc1OC`, the growth at 10 µM in assay [1] turned out to be 96.5%; in assay [2], 95.8%; in assay [3], 105%; in assay [4], 54.6%; in [6] it was 70.5%; in [12], 108%. For the same compound, the growth at 10 µM in [7] turned out to be 78%; in [8] it was 93.6%; in assay [9], 82.8%; in assay [10], 102%; in [11], 94.1%.

Turning to `CC(C)=CCC/C(C)=C/CC/C(C)=C/CC[C@]1(C)CCc2c3c(c(C)c(C)c2O1)OCN(CCCCCCCCCCO)C3`, the growth at 10 µM in [1] was found to be 103%; in assay [2], 92.6%; in [3] it was 94.8%; in assay [4], 51.9%; in [5], 83.1%; in assay [6], 97.9%. Further, the growth at 10 µM was determined as 87.7% in assay [7]; 98.2% in assay [8]; 91.4% in [9]; 91.1% in assay [10]; 102% in assay [11].

Take `CC(C)=CCC/C(C)=C/CC/C(C)=C/CC[C@]1(C)CCc2cc(O)c(C)c(C)c2O1` [GAMMA-TOCOTRIENOL]: the growth at 10 µM was 108% in [1]; 100% in assay [2]; 110% in assay [3]; 85.5% in assay [4]; 84.1% in assay [5]; 115% in [6]. In addition, the growth at 10 µM turned out to be 84% in [7]; 97.3% in assay [8]; 84.3% in assay [9]; 102% in [10]; 110% in assay [11].

`CC(C)=CCC/C(C)=C/CC/C(C)=C/CC[C@]1(C)CCc2c3c(cc(C)c2O1)OCN(CCCCCCCCCCCCO)C3`: the growth at 10 µM in assay [1] is 67.2%; in assay [2], 91.3%; in [3], 89.5%; in [4] it was -19.6%; in assay [5], 34.4%; in assay [6], 68.7%. The growth at 10 µM came out at 13.6% in assay [7]; 75.3% in assay [8]; 97.7% in [9]; 82.9% in assay [10]; 77.6% in [11].

Consider `CC(C)=CCC/C(C)=C/CC/C(C)=C/CC[C@]1(C)CCc2c3c(c(C)c(C)c2O1)OCN(CCc1ccc(O)cc1)C3`, for which the growth at 10 µM in [1] worked out at 104%; in [2] it was 99.8%; in assay [3], 98.2%; in [4], 16.3%; in assay [6] it was 23.3%; in assay [12], 90.2%. Also, the growth at 10 µM was 49.6% in assay [7]; 76.6% in assay [8]; 69.2% in assay [9]; 102% in assay [10]; 93.9% in [11].
